Source: PubChem BioAssay (several laboratories)
This is a sample that favours compounds with a hit; in the whole collection about 2.3% have one here.
CAL PDZ FP-1 – blocks peptide binding to the human CAL PDZ domain. inhibition, % at 24.9 µM. purified CAL PDZ, TMR-peptide fluorescence polarization, 1 h. hit rate 0.92% among 300,000;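 active = mean inhibition of at least 30% with at least half of replicates also reaching 30%; inconclusive = no clear call, values can overlap the other calls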;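 note: 0% = DMSO neutral control and 100% = excess unlabeled competitor peptide PRC23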
ATG4B inh – ATG4B (human) cysteine protease inhibition; Q9Y4P1; inhibition, % at 8.33 µM; ATG4B cleavage of LC3-PLA2, NBD-HPC fluorescence, 1 h; hit rate 0.51% among 340,000; AID 504462; in the data active = inhibition above about 40%
SR-BI HDL uptake – blocks mouse SR-BI lipid uptake from DiI-HDL | ldlA[mSR-BI] CHO cells, DiI-HDL uptake fluorescence, 3 h | inhibition, % at 12.5 µM | hit rate 0.96% among 320,000;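 active = mean replicate inhibition of at least 70% and a set share of replicates each scoring 70 or more; inconclusive = meets just one of the two criteria; inactive = fails both criteria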;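 note: 0% = median of neutral control wells and 100% = median of positive control wells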
Target sequence (Q61009 whole entry, looked up): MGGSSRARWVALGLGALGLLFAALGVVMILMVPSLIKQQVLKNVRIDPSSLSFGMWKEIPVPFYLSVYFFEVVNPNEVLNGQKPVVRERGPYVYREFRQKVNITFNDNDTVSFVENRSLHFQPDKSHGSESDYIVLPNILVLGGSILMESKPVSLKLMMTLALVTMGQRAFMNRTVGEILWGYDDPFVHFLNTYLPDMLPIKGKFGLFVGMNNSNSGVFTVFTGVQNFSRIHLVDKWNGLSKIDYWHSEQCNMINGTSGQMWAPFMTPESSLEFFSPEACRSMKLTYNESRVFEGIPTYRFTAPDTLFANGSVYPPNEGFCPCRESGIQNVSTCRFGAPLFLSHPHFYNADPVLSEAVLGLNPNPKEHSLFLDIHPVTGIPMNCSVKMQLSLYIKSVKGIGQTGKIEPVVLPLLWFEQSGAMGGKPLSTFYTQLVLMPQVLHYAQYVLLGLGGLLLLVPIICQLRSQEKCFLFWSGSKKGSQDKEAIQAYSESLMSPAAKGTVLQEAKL
SR-BI uptake up – activators of SR-BI mediated HDL lipid uptake | CHO ldlA[mSR-BI] cells, DiI-HDL uptake fluorescence, 3 h; 100 = double the neutral-control signal | activation, % at 12.5 µM | hit rate 0.096% among 320,000 | AID 504775;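 active = mean replicate activation of at least 60% and every replicate at or above 60%; inconclusive = mean or all-replicate condition met, but not both; inactive = mean below 60% and not all replicates reaching 60%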;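 note: 0% = median plate neutral-control signal and 100% = twice that signal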
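Assay system: LDL receptor-deficient CHO ldlA cells overexpressing murine SR-BI / Medium: BSA-supplemented, HEPES-buffered Ham's F12, pH 7.4 / Probe or stimulus: DiI-labelled HDL at 10 µg/mL final / Timing: compound with DiI-HDL co-incubation, 3 h at 37 °C / Technique: bottom-read cell fluorescence after medium removal, ex 550/em 595 nm / Measure: HDL uptake via cellular fluorescence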
CAL PDZ FP-2 – human CAL PDZ-peptide interaction inhibition. Q9HD26. purified CAL PDZ, TMR-peptide fluorescence polarization, 1 h. inhibition, % at 20 µM. hit rate 0.02% among 330,000. AID 504414;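 active = highest replicate inhibition of at least 40%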;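 note: plate controls were DMSO neutral control wells for no effect and unlabeled competitor peptide control wells for full effect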
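System: tagged CAL PDZ domain. Schedule: 1 h room-temperature incubation prior to read. Signal: fluorescence polarization (mP). Measure: percent inhibition from loss of millipolarization.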
* = called active by the depositor.

For COc1ccc(OC)c(CN2CCN(C(=O)c3ccc(C)c(S(=O)(=O)Nc4ccccc4OC)c3)CC2)c1 the results were CAL PDZ FP-1 -1, ATG4B inh 2, SR-BI HDL uptake 77*, SR-BI uptake up -77 and CAL PDZ FP-2 0.
Screening Cc1cc(NC(=O)c2c(Br)c(C)nn2C)no1 returned CAL PDZ FP-1 83*, ATG4B inh -7, SR-BI HDL uptake -4, SR-BI uptake up 4 and CAL PDZ FP-2 0.
Screening Cc1cc(C(=O)N/N=C\c2ccc(COc3ccc([N+](=O)[O-])cc3)o2)ccc1[N+](=O)[O-] returned CAL PDZ FP-1 19, ATG4B inh -5, SR-BI HDL uptake 76* and SR-BI uptake up -76.
`CCCN1C(=O)/C(=C\C=C2\N(CC)c3ccccc3C2(C)C)SC1=S` gave CAL PDZ FP-1 4, ATG4B inh -4, SR-BI HDL uptake 87*, SR-BI uptake up -87 and CAL PDZ FP-2 -20.
Screening Nc1ccc(Br)cc1C(=O)O returned CAL PDZ FP-1 -2, ATG4B inh 1, SR-BI HDL uptake -5, SR-BI uptake up 5 and CAL PDZ FP-2 -2.
For NC(=O)C12C(=O)NC(=O)C1(C(=O)O)C21CCCC1 (configuration not stated) the results were CAL PDZ FP-1 3, ATG4B inh 4, SR-BI HDL uptake -12, SR-BI uptake up 12 and CAL PDZ FP-2 -1.
Screening COc1ccccc1NC(=O)Nc1nc(CC(=O)Nc2cc(F)ccc2F)cs1 returned CAL PDZ FP-1 -1, ATG4B inh 11, SR-BI HDL uptake 97*, SR-BI uptake up -97 and CAL PDZ FP-2 -2.
CCOC(=O)[C@H]1[C@H]2COc3ccc(OC)cc3[C@@H]2N2C(=O)CN(Cc3ccc(OC)cc3)C(=O)[C@@]12C was read as CAL PDZ FP-1 -11, ATG4B inh -3, SR-BI HDL uptake -9, SR-BI uptake up -9 and CAL PDZ FP-2 -2.
COc1ccc(N2CCN(C(=O)Cc3ccc(OC)c(OC)c3)CC2)cc1 was read as CAL PDZ FP-1 -3, ATG4B inh 2, SR-BI HDL uptake 15, SR-BI uptake up -15 and CAL PDZ FP-2 -1.
Cc1sc2ncnc(SCC(=O)N3CCN(C(=O)c4ccco4)CC3)c2c1C was read as CAL PDZ FP-1 -5, ATG4B inh 4, SR-BI HDL uptake -6, SR-BI uptake up 6 and CAL PDZ FP-2 -3.
For CC1CC(C)CN(S(=O)(=O)c2ccc(C(=O)N3CCOCC3)cc2)C1 (configuration not stated) the results were CAL PDZ FP-1 -2, ATG4B inh -1, SR-BI HDL uptake -9, SR-BI uptake up 9 and CAL PDZ FP-2 -1.
For CC1CNC(=S)N(c2ccc(F)cc2)C1=O (configuration not stated) the results were CAL PDZ FP-1 1, ATG4B inh -3, SR-BI HDL uptake -5, SR-BI uptake up 5 and CAL PDZ FP-2 0.
O=[N+]([O-])c1cccc(OCC(O)CN2CCN(S(=O)(=O)c3cc(Cl)ccc3Cl)CC2)c1 (configuration not stated) was read as CAL PDZ FP-1 -4, ATG4B inh -9, SR-BI HDL uptake 37, SR-BI uptake up -37 and CAL PDZ FP-2 -3.
Cc1cccc(NC(=O)Nc2ccc(Cl)cc2)n1 was read as CAL PDZ FP-1 40*, ATG4B inh -4, SR-BI HDL uptake 7, SR-BI uptake up -7 and CAL PDZ FP-2 -1.
For CC(=O)c1cccc(NC(=O)C(C)OC(=O)CCn2c(C)csc2=O)c1 (configuration not stated) the results were CAL PDZ FP-1 62*, ATG4B inh 4, SR-BI HDL uptake 7, SR-BI uptake up -7 and CAL PDZ FP-2 0.
Screening Cc1ccc(C(C)C)c(OCc2ccc(C(=O)N/N=C/c3ccc(C(=O)O)cc3)cc2)c1 returned CAL PDZ FP-1 4, ATG4B inh -7 and CAL PDZ FP-2 -6.
COc1ccc(N=Cc2cc(Cc3ccccc3Cl)cc([N+](=O)[O-])c2O)cc1OC was read as CAL PDZ FP-1 3, ATG4B inh 94*, SR-BI HDL uptake -22, SR-BI uptake up 22 and CAL PDZ FP-2 -4.
`O=C(O)c1cccc(NN=C2c3ccccc3-c3ccccc32)c1` gave CAL PDZ FP-1 1, ATG4B inh 13, SR-BI HDL uptake -23, SR-BI uptake up 23 and CAL PDZ FP-2 0.
For COCCNC(=O)Nc1ccc2nc(-c3cccs3)c(-c3cccs3)nc2c1 the results were CAL PDZ FP-1 0, ATG4B inh 18, SR-BI HDL uptake 27, SR-BI uptake up -27 and CAL PDZ FP-2 -6.
CCN(CC)S(=O)(=O)c1ccc(-c2nnc(SCc3nnc(-c4ccc(C)cc4)o3)n2CC)cc1 was read as CAL PDZ FP-1 -3, ATG4B inh -15, SR-BI HDL uptake 72*, SR-BI uptake up -72 and CAL PDZ FP-2 0.
For Cc1c(C(=O)N2CCOCC2)c(S(=O)(=O)Nc2cccc(C#N)c2)c(C)n1C the results were CAL PDZ FP-1 68*, ATG4B inh -4, SR-BI HDL uptake -14, SR-BI uptake up 14 and CAL PDZ FP-2 0.
COc1ccc(CCNC(=O)CCCn2c(=O)c3cccn3c3cccnc32)c(OC)c1 was read as CAL PDZ FP-1 5, ATG4B inh 6, SR-BI HDL uptake 71*, SR-BI uptake up -71 and CAL PDZ FP-2 -1.
`O=C(CSc1nc2ccccc2c(=O)n1-c1ccccc1Cl)Nc1cccc(S(=O)(=O)N2CCOCC2)c1` gave CAL PDZ FP-1 -2, ATG4B inh 1, SR-BI HDL uptake 37, SR-BI uptake up -37 and CAL PDZ FP-2 -1.
`O=C(N/C(=C\c1ccc(Cl)cc1)C(=O)N1CCCCC1)c1ccco1` gave CAL PDZ FP-1 82*, ATG4B inh -11, SR-BI HDL uptake -2, SR-BI uptake up 2 and CAL PDZ FP-2 -1.
For COc1ccccc1CNCCS(=O)(=O)NN1CCOCC1 the results were CAL PDZ FP-1 7, ATG4B inh 7, SR-BI HDL uptake -5, SR-BI uptake up 5 and CAL PDZ FP-2 1.
`COc1ccc(CC(=O)Nc2ccc(N3CCN(c4ccc(OC)cc4)CC3)c(C#N)c2)cc1` gave CAL PDZ FP-1 -3, ATG4B inh -11, SR-BI HDL uptake 78*, SR-BI uptake up -78 and CAL PDZ FP-2 1.
For CCc1ccc(C(=O)OCC(=O)N(CCOC)c2c(N)n(Cc3ccccc3)c(=O)[nH]c2=O)cc1 the results were CAL PDZ FP-1 1, ATG4B inh 6, SR-BI HDL uptake 3, SR-BI uptake up -3 and CAL PDZ FP-2 -1.
COc1ccc(/C=N/NC(=O)c2ccccc2F)cc1CN1CCN(c2ccc(F)cc2)CC1 was read as CAL PDZ FP-1 1, ATG4B inh 8, SR-BI HDL uptake 41, SR-BI uptake up -41 and CAL PDZ FP-2 -4.
Screening O=C(COC(=O)c1ccccn1)NCCc1ccc(Cl)cc1 returned ATG4B inh 3, SR-BI HDL uptake -35, SR-BI uptake up 35 and CAL PDZ FP-2 -1.
